Data published in ChEMBL document CHEMBL1155086, “Synthesis and evaluation of antitubercular activity of glycosyl thio- and sulfonyl acetamide derivatives” (Bioorg Med Chem Lett, 2008).
In brackets after ≈: the same amount, converted by molar mass.

Experiments:
[1] = system: Mycobacterium tuberculosis; assay: Antitubercular activity against Mycobacterium tuberculosis H37Rv after 4 weeks by agar dilution method; assay type: functional; details: 672 h
Procedure, shortened: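 Proportion method on agar: serial twofold dilutions mixed into warm Middlebrook 7H10 agar and set as slants. Each slant surface inoculated with 10⁵ CFU of M. tuberculosis H37Rv in 10 µL, then incubated at 37 °C for 4 weeks. MIC (µg/mL) taken as the lowest concentration giving complete inhibition of colony growth. Rifampicin and isoniazid served as reference drugs.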

[2] = Cytotoxicity against african green monkey Vero C1008 cells; assay type: cell-based; details: chlorocebus sabaeus
Procedure, shortened: (§1)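 MTS (Mosmann-type) viability assay. 10⁴ cells/well in DME with 10% foetal bovine serum plus antibiotics were pre-incubated 24 h at 37 °C, 5% CO2. Medium was then replaced with serial dilutions of compound, a standard toxic compound or DMSO, and incubated a further 24 h. MTS was added and absorbance read at 490 nm after 2 h. DMSO wells were set as 100% viability.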

[3] = Cytotoxicity against mouse bone marrow derived macrophages; assay type: cell-based; details: macrophage; procedure, shortened: as §1

SMILES | MIC [1] | Activity [2] | Activity [3]
CCCCCCCCCCCCNC(=O)CS(=O)(=O)[C@@H]1O[C@H](COC(C)=O)[C@@H](O[C@@H]2O[C@H](COC(C)=O)[C@H](OC(C)=O)[C@H](OC(C)=O)[C@H]2OC(C)=O)[C@H](OC(C)=O)[C@H]1OC(C)=O | > 12.5 µg/mL |  | 
CCCCCCCCNC(=O)CS(=O)(=O)[C@@H]1O[C@H](COC(C)=O)[C@@H](O[C@@H]2O[C@H](COC(C)=O)[C@H](OC(C)=O)[C@H](OC(C)=O)[C@H]2OC(C)=O)[C@H](OC(C)=O)[C@H]1OC(C)=O | > 12.5 µg/mL |  | 
CC(=O)OC[C@H]1O[C@@H](SCC(N)=O)[C@H](OC(C)=O)[C@@H](OC(C)=O)[C@@H]1O[C@H]1O[C@H](COC(C)=O)[C@@H](OC(C)=O)[C@H](OC(C)=O)[C@H]1OC(C)=O | > 12.5 µg/mL |  | 
CC(=O)OC[C@H]1O[C@@H](S(=O)(=O)CC(N)=O)[C@H](OC(C)=O)[C@@H](OC(C)=O)[C@@H]1O[C@H]1O[C@H](COC(C)=O)[C@@H](OC(C)=O)[C@H](OC(C)=O)[C@H]1OC(C)=O | 25 µg/mL (≈ 33.7 µM) |  | 
CC(=O)O[C@H]1[C@H](OC(C)=O)[C@H](OC(C)=O)CO[C@H]1S(=O)(=O)CC(N)=O | 12.5 µg/mL (≈ 32.8 µM) |  | 
CCCCCCCCCCCCNC(=O)CS[C@@H]1OC[C@@H](OC(C)=O)[C@@H](OC(C)=O)[C@@H]1OC(C)=O | 3.12 µg/mL (≈ 6.04 µM) | Non-toxic | Non-toxic
CC(=O)OC[C@H]1O[C@@H](S(=O)(=O)CC(N)=O)[C@H](OC(C)=O)[C@@H](OC(C)=O)[C@@H]1OC(C)=O | 3.12 µg/mL (≈ 6.89 µM) | Non-toxic | Non-toxic
CC(=O)O[C@@H]1[C@H](OC(C)=O)[C@H](OC(C)=O)CO[C@H]1S(=O)(=O)CC(N)=O | 6.25 µg/mL (≈ 16.4 µM) | Non-toxic | Non-toxic
CC(=O)O[C@@H]1[C@@H](OC(C)=O)[C@H](OC(C)=O)CO[C@H]1S(=O)(=O)CC(N)=O | 12.5 µg/mL (≈ 32.8 µM) |  | 
CCCCCCCCNC(=O)CS(=O)(=O)[C@@H]1O[C@H](COC(C)=O)[C@@H](OC(C)=O)[C@H](OC(C)=O)[C@H]1OC(C)=O | > 12.5 µg/mL |  | 
CCCCCCCCCCCCNC(=O)CS(=O)(=O)[C@@H]1OC[C@@H](OC(C)=O)[C@@H](OC(C)=O)[C@@H]1OC(C)=O | > 12.5 µg/mL |  | 
CC(=O)OC[C@H]1O[C@@H](S(=O)(=O)CC(=O)NCc2ccccc2)[C@H](OC(C)=O)[C@@H](OC(C)=O)[C@@H]1OC(C)=O | 6.25 µg/mL (≈ 11.5 µM) | Non-toxic | Non-toxic
CC(=O)O[C@H]1[C@H](OC(C)=O)[C@H](SCC(N)=O)OC[C@H]1OC(C)=O | > 12.5 µg/mL |  | 
CCCCCCCCNC(=O)CS[C@@H]1O[C@H](COC(C)=O)[C@@H](OC(C)=O)[C@H](OC(C)=O)[C@H]1OC(C)=O | > 12.5 µg/mL |  | 
CCCCCCCCNC(=O)CS[C@@H]1OC[C@@H](OC(C)=O)[C@@H](OC(C)=O)[C@@H]1OC(C)=O | > 12.5 µg/mL |  | 
CC(=O)OC[C@H]1O[C@@H](SCC(N)=O)[C@H](OC(C)=O)[C@@H](OC(C)=O)[C@@H]1OC(C)=O | 3.12 µg/mL (≈ 7.42 µM) | Non-toxic | Non-toxic

SMILES | MIC [1] | Activity [2] | Activity [3]
CC(=O)OC[C@H]1O[C@@H](S(=O)(=O)CC(N)=O)[C@H](OC(C)=O)[C@@H](OC(C)=O)[C@H]1OC(C)=O | 3.12 µg/mL (≈ 6.89 µM) | Non-toxic | Non-toxic
CC(=O)OC[C@H]1O[C@@H](SCC(N)=O)[C@@H](OC(C)=O)[C@@H](OC(C)=O)[C@@H]1OC(C)=O | 3.12 µg/mL (≈ 7.42 µM) | Non-toxic | Non-toxic
CC(=O)O[C@@H]1[C@H](OC(C)=O)[C@H](OC(C)=O)CO[C@H]1SCC(N)=O | 12.5 µg/mL (≈ 35.8 µM) |  | 
CCCCCCCCCCCCNC(=O)CS[C@@H]1O[C@H](COC(C)=O)[C@@H](OC(C)=O)[C@H](OC(C)=O)[C@H]1OC(C)=O | > 12.5 µg/mL |  | 
CC(=O)OC[C@H]1O[C@@H](O[C@H]2[C@H](OC(C)=O)[C@@H](OC(C)=O)[C@H](SCC(N)=O)O[C@@H]2COC(C)=O)[C@H](OC(C)=O)[C@@H](OC(C)=O)[C@H]1OC(C)=O | > 12.5 µg/mL |  | 
CC(=O)OC[C@H]1O[C@@H](SCC(N)=O)[C@H](OC(C)=O)[C@@H](OC(C)=O)[C@@H]1O[C@@H]1O[C@H](COC(C)=O)[C@@H](OC(C)=O)[C@H](OC(C)=O)[C@H]1OC(C)=O | > 12.5 µg/mL |  | 
CC(=O)OC[C@H]1O[C@@H](S(=O)(=O)CC(N)=O)[C@H](OC(C)=O)[C@@H](OC(C)=O)[C@@H]1O[C@@H]1O[C@H](COC(C)=O)[C@@H](OC(C)=O)[C@H](OC(C)=O)[C@H]1OC(C)=O | 25 µg/mL (≈ 33.7 µM) |  | 
CCCCCCCCNC(=O)CS[C@@H]1O[C@H](COC(C)=O)[C@@H](O[C@@H]2O[C@H](COC(C)=O)[C@H](OC(C)=O)[C@H](OC(C)=O)[C@H]2OC(C)=O)[C@H](OC(C)=O)[C@H]1OC(C)=O | > 12.5 µg/mL |  | 
CCCCCCCCCCCCNC(=O)CS(=O)(=O)[C@@H]1O[C@H](COC(C)=O)[C@@H](OC(C)=O)[C@H](OC(C)=O)[C@H]1OC(C)=O | > 12.5 µg/mL |  | 
CCCCCCCCCCCCNC(=O)CS[C@@H]1O[C@H](COC(C)=O)[C@@H](O[C@@H]2O[C@H](COC(C)=O)[C@H](OC(C)=O)[C@H](OC(C)=O)[C@H]2OC(C)=O)[C@H](OC(C)=O)[C@H]1OC(C)=O | > 12.5 µg/mL |  | 
CC(=O)OC[C@H]1O[C@@H](O[C@H]2[C@H](OC(C)=O)[C@@H](OC(C)=O)[C@H](S(=O)(=O)CC(N)=O)O[C@@H]2COC(C)=O)[C@H](OC(C)=O)[C@@H](OC(C)=O)[C@H]1OC(C)=O | 3.12 µg/mL (≈ 4.21 µM) | Non-toxic | Non-toxic
CC(=O)OC[C@H]1O[C@@H](S(=O)(=O)CC(N)=O)[C@@H](OC(C)=O)[C@@H](OC(C)=O)[C@@H]1OC(C)=O | > 12.5 µg/mL |  | 
CC(=O)OC[C@H]1O[C@@H](SCC(=O)NCc2ccccc2)[C@H](OC(C)=O)[C@@H](OC(C)=O)[C@@H]1OC(C)=O | 6.25 µg/mL (≈ 12.2 µM) |  | 
CCCCCCCCNC(=O)CS(=O)(=O)[C@@H]1OC[C@@H](OC(C)=O)[C@@H](OC(C)=O)[C@@H]1OC(C)=O | > 12.5 µg/mL |  | 
CC(=O)OC[C@H]1O[C@@H](SCC(N)=O)[C@H](OC(C)=O)[C@@H](OC(C)=O)[C@H]1OC(C)=O | 1.56 µg/mL (≈ 3.7 µM) | Non-toxic | Non-toxic
CC(=O)O[C@@H]1[C@@H](OC(C)=O)[C@H](SCC(N)=O)OC[C@H]1OC(C)=O | 12.5 µg/mL (≈ 35.8 µM) |  | 
